Laboratory results published in PubChem BioAssay AID488972 (Southern Research Specialized Biocontainment Screening …, 2010).
pIC50: −log10 of the molar value. Calls of active or inactive are those of the source.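 Rule for the calls: active = compounds blocking at least half of the virus-caused cell damage; inactive = the rest.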

Test system: HEp-2 RSV Long CPE, luminescence viability
Assay: antiviral activity against RSV Long strain – cell-based, HEp-2, luminescence viability, purified and synthesized compounds, dose response (AID 488972)
Summary of the method: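 Material: HEp-2 cells infected with RSV strain Long; also added: RSV strain Long at MOI 0.45; incubation: 6 days at 37 °C; detection: luminescence-based measurement of viral cytopathic effect; measure: % CPE inhibition and constrained 4-parameter IC50; benchmarks: cell-only and virus-only wells; replication: triplicate wells per dose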

Structure (SMILES)	IC50	pIC50
Cc1ccc(NC(=O)CNS(=O)(=O)c2cccc3cccnc23)c(C)c1	> 50 µM (inactive)	
CSc1ncccc1C(=O)Nc1nc(C(C)(C)C)cs1		4.79
Cc1ccc(NC(=O)C2CCCN2S(C)(=O)=O)c(C)c1 (stereo unspecified)	> 50 µM (inactive)	
CSc1ncccc1C(=O)Nc1nc(C)cs1	> 50 µM (inactive)	
Cc1csc(NC(=O)c2cccnc2)n1	> 50 µM (inactive)	
Cc1ccc(NC(=O)C2CCCN2S(=O)(=O)c2ccc3ncccc3c2)c(C)c1 (stereo unspecified)	> 50 µM (inactive)	
Cc1ccc(NC(=O)CN(C)S(=O)(=O)c2cccc3cccnc23)c(C)c1	> 50 µM (inactive)	
Cc1ccc(NC(=O)C2CCCN2S(=O)(=O)c2cccc3ccccc23)c(C)c1 (stereo unspecified)	> 50 µM (inactive)	
CC(C)(C)c1csc(NC(=O)c2cccnc2)n1	> 50 µM (inactive)	
Cc1ccc(NC(=O)C2CCCN2C(=O)c2ccccc2)c(C)c1 (stereo unspecified)	> 50 µM (inactive)	
Cc1ccc(NC(=O)C2CCCN2C(=O)c2cccc3cccnc23)c(C)c1 (stereo unspecified)	> 50 µM (inactive)	
O=C(Nc1ccc(C(F)(F)F)cc1[N+](=O)[O-])O[C@H]1[C@H](Cc2ccccc2)NS(=O)(=O)[C@H]2C[C@@H]3C=C[C@]12O3	> 50 µM (inactive)	
Cc1ccc(NC(=O)C2CCCN2S(=O)(=O)c2cccc3cnccc23)c(C)c1 (stereo unspecified)	> 50 µM (inactive)	
Cc1ccc(NC(=O)[C@H]2CCCN2S(=O)(=O)c2cccc3cccnc23)c(C)c1	> 50 µM (inactive)	
Cc1ccc(NC(=O)[C@@H]2CCCN2S(=O)(=O)c2cccc3cccnc23)c(C)c1		5.11
Cc1ccc(NC(=O)C(C)NS(=O)(=O)c2cccc3cccnc23)c(C)c1 (stereo unspecified)	> 50 µM (inactive)	
Cc1ccc(NC(=O)C2CCCN2S(=O)(=O)c2cccc3cccnc23)c(C)c1 (stereo unspecified)		4.88
Cc1ccc(NC(=O)C2CCCN2Cc2cccc3cccnc23)c(C)c1 (stereo unspecified)	> 50 µM (inactive)	
Cc1ccc(NC(=O)C2CCCN2Cc2ccccc2)c(C)c1 (stereo unspecified)	> 50 µM (inactive)	
Cc1ccc(NC(=O)C2CCCN2S(=O)(=O)c2ccccc2)c(C)c1 (stereo unspecified)	> 50 µM (inactive)	
Cc1ccc(NC(=O)C2CCCN2S(=O)(=O)c2cccc3cc(C)cnc23)c(C)c1 (stereo unspecified)	> 50 µM (inactive)	
